# pIC50, pKi: −log10 of the molar value.
# What was measured:
# [1] = molecular target: T1, Tyrosine-protein phosphatase non-receptor type 22 (Homo sapiens, UniProt Q9Y2R2); experiment: Inhibition of LYP (unknown origin) at 25 uM using pNPP as substrate relative to control
# T1 sequence (Q9Y2R2 whole entry): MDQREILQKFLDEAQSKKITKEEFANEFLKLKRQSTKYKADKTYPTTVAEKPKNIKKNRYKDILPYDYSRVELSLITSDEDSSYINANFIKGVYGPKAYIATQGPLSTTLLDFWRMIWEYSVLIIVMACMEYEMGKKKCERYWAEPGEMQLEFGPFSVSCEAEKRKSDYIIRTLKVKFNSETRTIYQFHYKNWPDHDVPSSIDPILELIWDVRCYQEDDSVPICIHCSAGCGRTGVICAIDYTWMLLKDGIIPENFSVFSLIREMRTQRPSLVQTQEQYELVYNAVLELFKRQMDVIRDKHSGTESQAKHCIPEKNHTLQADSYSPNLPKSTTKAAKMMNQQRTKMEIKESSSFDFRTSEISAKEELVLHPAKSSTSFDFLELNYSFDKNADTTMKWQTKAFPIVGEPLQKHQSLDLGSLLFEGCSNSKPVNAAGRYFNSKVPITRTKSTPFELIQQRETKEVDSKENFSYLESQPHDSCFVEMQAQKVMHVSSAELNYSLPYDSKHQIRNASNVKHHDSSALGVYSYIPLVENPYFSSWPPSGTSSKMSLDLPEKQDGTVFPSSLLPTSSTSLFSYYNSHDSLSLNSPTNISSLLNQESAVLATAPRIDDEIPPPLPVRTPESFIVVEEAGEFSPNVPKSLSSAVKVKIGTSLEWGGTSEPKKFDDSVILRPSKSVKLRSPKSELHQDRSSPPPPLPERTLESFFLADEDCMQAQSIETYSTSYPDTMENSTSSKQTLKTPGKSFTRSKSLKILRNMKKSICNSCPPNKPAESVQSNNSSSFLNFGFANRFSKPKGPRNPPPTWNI
# [2] = molecular target: T2, Tyrosine-protein phosphatase YopH (Yersinia enterocolitica, UniProt P15273); experiment: Non-competitive mixed inhibition of Yersinia enterocolitica YopH assessed as inhibition constant
# T2 sequence (P15273 whole entry): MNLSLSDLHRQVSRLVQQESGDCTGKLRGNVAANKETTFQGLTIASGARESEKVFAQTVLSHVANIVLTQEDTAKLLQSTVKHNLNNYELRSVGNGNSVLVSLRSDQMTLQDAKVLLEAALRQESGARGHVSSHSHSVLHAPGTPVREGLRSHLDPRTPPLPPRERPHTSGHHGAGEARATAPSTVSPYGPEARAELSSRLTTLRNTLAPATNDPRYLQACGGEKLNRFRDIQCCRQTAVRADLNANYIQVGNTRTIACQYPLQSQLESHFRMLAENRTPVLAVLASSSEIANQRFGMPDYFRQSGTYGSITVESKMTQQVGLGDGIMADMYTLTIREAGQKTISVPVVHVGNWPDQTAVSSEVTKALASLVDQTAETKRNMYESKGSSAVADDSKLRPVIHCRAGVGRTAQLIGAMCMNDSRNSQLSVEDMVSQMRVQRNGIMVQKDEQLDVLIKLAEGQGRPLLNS
# Procedure, shortened: (§1)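 Kinetic parameters were derived from Michaelis–Menten plots of YopH activity with and without inhibitor. Ki and α were obtained from a non-competitive mixed-inhibition analysis. Results are means ± SD of three independent experiments.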
# [3] = molecular target: T2, Tyrosine-protein phosphatase YopH; experiment: Non-competitive mixed inhibition of Yersinia enterocolitica YopH assessed as inhibition constant for enzyme-substrate complex; procedure, shortened: as §1
# [4] = molecular target: Tyrosine-protein phosphatase YopH (Yersinia enterocolitica) (UniProt P15273); experiment: Irreversible inhibition of Yersinia enterocolitica YopH assessed as enzyme recovery activity by dilution assay relative to control; set-up: scale not given: the % may be the effect or the level left
# Chain of Tyrosine-protein phosphatase YopH (Yersinia enterocolitica) (P15273 whole entry): as above
# Procedure, shortened: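 Reversibility tested by preincubation and dilution: enzyme preincubated with inhibitor, then diluted, and recovered phosphatase activity expressed as a percentage of control.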
# [5] = molecular target: T2, Tyrosine-protein phosphatase YopH; experiment: Inhibition of recombinant Yersinia enterocolitica YopH assessed as reduction in conversion of pNPP to nitrophenol and inorganic phosphate using pNPP as substrate by microplate reader assay
# Procedure, shortened: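 Recombinant YopH phosphatase activity was measured in vitro. Values are the average of individual means ± SD from three independent experiments.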
structure (smiles),measurement,setting,value
O=C(O)c1ccc(/C=C/C(=O)c2ccccc2O)cc1,inhibition at 25 µM,[1],11.7%
O=C(O)c1ccc(/C=C/C(=O)c2ccc(Br)cc2)cc1,inhibition at 25 µM,[1],15.7%
O=C(O)c1ccc(/C=C/C(=O)c2ccc(F)cc2)cc1,inhibition at 25 µM,[1],11.4%
O=C(/C=C/c1ccc(O)c(O)c1)O[C@@H](C(=O)O)[C@@H](OC(=O)/C=C/c1ccc(O)c(O)c1)C(=O)O [CICHORIC ACID],pKi,[2],4.17
same,pKi,[3],4.90
same,Activity,[4],0.6%
same,pIC50,[5],3.42
O=C(O)c1ccc(/C=C/C(=O)c2cccc(O)c2)cc1,inhibition at 25 µM,[1],7.9%
O=C1COc2ccc(C(=O)/C=C/c3ccc(C(=O)O)cc3)cc2N1,inhibition at 25 µM,[1],33.2%
COc1ccccc1C(=O)/C=C/c1ccc(C(=O)O)cc1,inhibition at 25 µM,[1],13%
O=C(O)c1ccc(/C=C/C(=O)c2ccccc2)cc1,inhibition at 25 µM,[1],4.2%
COc1ccc(C(=O)/C=C/c2ccc(C(=O)O)cc2)cc1,inhibition at 25 µM,[1],8.4%
COc1ccc(C(=O)/C=C/c2ccc(C(=O)O)cc2)cc1OC,inhibition at 25 µM,[1],4.2%

# Source: ChEMBL document CHEMBL4622949, “A chalcone derivative binds a putative allosteric site of YopH: Inhibition of a virulence factor of Yersinia” (Bioorg Med Chem Lett, 2020)
